# BB579 growth dn: growth inhibitors of yeast BB579 in restrictive medium, primary screen, yeast lifespan-shortening project, S. cerevisiae. AID 804, 2007. actives 0.51% (n = 140,000). OD615, 48 h. inhibition, % at 10 µM;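 active = inhibition above a set limit, 3 SD over the mean compound inhibition, cut at about 44% in these data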
#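 Detection: OD615 turbidity measurement; Material: Saccharomyces cerevisiae DeaD strain BB579, replicative lifespan model yeast; Timing: 48 h exposure, 30 °C; Doses: single 10 µM dose; Medium: CSMM-D restrictive synthetic medium containing dextrose (glucose); Controls: amphotericin B at 10 µg/mL as positive control.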
# RAM inhibit: inhibitors of the yeast RAM network, primary screen, dse1pr::URA3 reporter, 5-FOA selection; S. cerevisiae dse1pr::URA3 reporter, 5-FOA growth OD615, 2 d; analog-sensitive cbk1-as2 kinase mutant strain; inhibition, % at 50 µM; actives 1.8% (n = 190,000);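 active = inhibition above a set limit, 3 SD over mean compound inhibition, cut at about 8.4% in these data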;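 note: 0% = DMSO-only wells with no growth and 100% = 10 µM 1-NA-PP1 full growth; inhibition rescues growth on 5-FOA so higher OD means more RAM inhibition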
# Efa HMGR inh: inhibitors of E. faecalis class II HMGR, primary screen, biochemical, Enterococcus faecalis; purified E. faecalis HMGR, NADPH absorbance 340 nm kinetic; actives 0.41% (n = 190,000); AID 1066, 2008; inhibition, % at 10 µM; HMG-CoA reductase (Enterococcus faecalis, mvaE);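 active = inhibition above a set limit, the median over all tested compounds plus 3 SD, cut at about 9.5% in these data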;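 note: enzyme runs in reverse so mevalonate oxidation gives rising NADPH absorbance; 0% = complete reaction with DMSO and 100% = background rate lacking mevalonate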
# b-catenin transl: modulators of beta-catenin nuclear translocation, primary screen, imaging, HeLa cells, immunofluorescence, high-content; actives 0.3% (n = 190,000); nuclear translocation activity, % at 5 µM;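 active = nuclear translocation activity above 50% at 5 µM, with a well cell count of 50 or more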;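 note: per-cell ratio of nuclear to cytoplasmic median beta-catenin stain intensity; plate controls were DMSO negative control for no effect and GSK-3 inhibitor IX positive control for full effect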
#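 Signal – beta-catenin immunofluorescence imaging with DAPI · Test system – human HeLa cell line · Dosing – 5 µM primary single dose, 0.1% DMSO, 0.02–20 µM confirmation series · Measure – % activation, nuclear-to-cytoplasmic median beta-catenin signal ratio per cell · Incubation – 24 h compound exposure at 37°C, 5% CO2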
# Yeast life ext: compounds extending yeast replicative lifespan, primary screen, S. cerevisiae, OD615; actives 0.68% (n = 130,000); S. cerevisiae growth with nicotinamide; deaD strain in restrictive glucose medium; inhibition of the nicotinamide effect, % at 10 µM; AID 775, 2007;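 active = inhibition above a set limit, placed 3 SD over the median of all compounds, cut at about 26% in these data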;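 note: 0% = nicotinamide-treated wells and 100% = cells grown without nicotinamide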
#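 Buffer or medium: CSMM-D glucose medium, restrictive; test system: modified budding yeast, DeaD strain; compound: single dose 10 µM compound, 0.25% DMSO; schedule: culture preincubation 4 h, compound exposure 48 h, both 30 °C; detection: optical density (absorbance) at 615 nm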
# MT stabilize HCS: microtubule stabilizers in HeLa cells, primary screen, imaging, high-content imaging; HeLa tubulin immunostaining HCS, 24 h; share of cells brighter than vehicle mean+2SD; actives 0.83% (n = 200,000); % tubulin-high responders, % at 10 µM;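 active = plate Z-score above 3 for both tubulin-high and condensed-nucleus cell shares, with cell loss under 80%, at 10 µM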;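 note: anti alpha tubulin signal scored within the nucleus-defined area of each cell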
# * = called active by the depositor; · = no result given. A selection: hits, their analogues and other compounds. The true share with any hit is near 3.5%.
SMILES,BB579 growth dn,RAM inhibit,Efa HMGR inh,b-catenin transl,Yeast life ext,MT stabilize HCS
COC(=O)/C=C/c1ccccc1S(=O)(=O)N(Cc1ccccc1)Cc1ccco1,·,·,·,73.8*,·,·
O=C(N/N=C/c1coc2ccccc2c1=O)c1cn(-c2ccccc2)nc1-c1ccc(F)cc1,-37.6,2.5,-0.4,-1.8,28.8*,8.9
CCCCNC(=S)N/N=C/C1=CCC2CC1C2(C)C (stereo not drawn),-6.7,8.6*,1.9,0.4,0.1,4.3
CCCn1c(SC(C(=O)Nc2cc(C)ccc2OC)c2ccccc2)nc2ccccc2c1=O (stereo not drawn),-19.6,3.9,-5.5,-0.6,-3.3,3.5
COc1ccc(COc2cc(-c3cccc(OC)c3)nc3ccc(NC(=O)c4ccc(Cl)cc4)cc23)cc1,-42.0,8.4*,-7.3,·,2.6,5.6
COc1ccc(OCc2nnc(SCC(=O)c3ccccc3)o2)cc1,·,1.3,1.5,-0.4,·,1.8
COc1ccc(/C=C/C=C2\NC(=S)NC2=O)cc1,·,10.2*,-5.5,-0.6,·,2.5
O=C(O)c1cc2c(s1)-c1ccccc1OC2,42.8,0.4,3.5,·,-24.5,3.0
COc1cc(/C=C2\SC(=O)N(CCN)C2=O)ccc1OS(=O)(=O)c1cc(C)ccc1C,·,8.5*,-3.0,0.3,·,10.6
COc1ccc(OC)c(-c2csc(N(CC3CCCO3)C(=O)C3CCCCC3)n2)c1 (stereo not drawn),·,5.6,7.8,0.1,·,2.2
O=C(Nc1ccc([N+](=O)[O-])cc1Br)c1cc2ccccc2nc1Cl,·,·,·,-0.7,·,·
Cc1cc(C(=O)COc2ccc(F)cc2Br)c(C)n1C,·,3.5,9.6*,-1.7,·,5.2
c1coc(CSc2ncnc3c2oc2ccccc23)c1,·,·,·,0.2,·,·
CCOC(=O)c1cnc(SC)nc1Oc1cccc(NS(=O)(=O)c2ccc(F)cc2)c1,-33.2,9.8*,3.0,-2.1,2.3,4.4
O=C(NCCOc1ccccc1)c1ccccc1[N+](=O)[O-],·,-1.0,4.9,-4.7,·,3.2
CCO/N=C/C1=C(O)C(C(=O)OC)C(C)(C)CC1=O (stereo not drawn),·,1.4,0.8,0.0,·,4.4
COC(C(=O)NNC(=O)CCc1ccccc1)c1ccccc1 (stereo not drawn),·,2.5,2.5,-4.3,·,1.7
Cc1cccc(N2CCN(C(=O)c3ccc4nc[nH]c4c3)CC2)c1C,-24.7,1.1,-6.1,-0.5,1.0,2.3
Nc1ccc(Br)c2c1C(=O)c1ccccc1C2=O,16.9,4.4,4.7,-0.7,-24.9,1.8
COc1ccc(/C=C2\CCCC3C2=NC(=S)NC3c2ccc(OC)cc2)cc1 (stereo not drawn),-13.3,5.3,1.3,55.6*,3.0,9.4
CSc1nc2ccccc2cc1/C=C(\C#N)c1ccccc1,-61.7,6.4,-1.5,1.0,-5.7,36.5*
O=C(NCC1CCCO1)c1cncc(Br)c1 (stereo not drawn),·,0.1,-5.1,-0.9,·,0.2
CCOC(=O)/C(=N\Nc1ccc(OC)cc1)c1csc(Nc2ccccc2)n1,-15.3,10.9*,-1.1,·,-3.8,2.4
O=C(CSc1nc2ccccc2o1)Nc1nccs1,·,7.0,0.6,3.0,·,1.3
O=C(NCc1ccc(F)cc1)c1ccccc1OCc1ccccc1,0.1,10.4*,-5.8,·,-3.9,1.9
COc1cccc(C(=O)Nc2ncc3c(n2)CC(c2ccc(OC)cc2OC)CC3=O)c1 (stereo not drawn),-49.0,1.6,-1.7,72.6*,-13.9,67.0
O=c1[nH]n(-c2cccc3cccnc23)c(=O)c2ccccc12,-36.4,0.1,-0.3,1.0,-3.0,4.2
C=CCN1C(C(=O)c2ccccc2)=C(OC(=O)COc2ccccc2)c2ccccc2S1(=O)=O,90.2*,5.7,-3.7,0.6,-1.6,2.7
Cc1cccc(C2Nc3ccccc3C(=O)N2c2ccc(F)cc2)n1 (stereo not drawn),-31.8,-0.1,9.8*,0.7,·,3.6
CCSc1nc2ccccc2n1S(=O)(=O)c1ccccc1,46.5*,0.6,-7.2,-1.2,-10.9,2.2

# Compound activity: PubChem, several laboratories
